Assay [1] has as its system Saccharomyces cerevisiae. As to the kind of experiment: Inhibition of Saccharomyces cerevisiae alpha-glucosidase using pNPG as substrate assessed as residual activity at 100 uM preincubated for 20 mins followed by substrate addition measured after 45 mins relative to control. In outline: (§1)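 α-Glucosidase (0.175 U/ml) in water with compound (1 µL DMSO dilution) pre-incubated 20 min at 37 °C. Then added PBS (140 mM, pH 7.2), reduced glutathione (9 mM) and pNPG (0.9 mM). Incubated 45 min at 37 °C, read at 400 nm. % inhibition = (AC−AS)/AC×100 vs DMSO-only control. Triplicates with blanks.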

Assay [2] deals with Hyaluronidase (Bos taurus) (UniProt Q8SQG8+Q5E985). The experiment in a line: Inhibition of bovine testes hyaluronidase using hyaluronic acid as substrate assessed as residual activity at 100 uM by nephelometric method relative to control. Format: protein assay. In outline:
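Hyaluronidase assayed nephelometrically per supplier-recommended protocol. Compounds added from DMSO stock (100 mM), DMSO ≤1% of total volume; activity expressed as percent of activity with DMSO alone.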

Assay [3] has as its system beta-glucuronidase (Bos taurus). The experiment in a line: Inhibition of bovine liver beta-glucuronidase using phenolphthalein beta-glucuronide as substrate assessed as residual activity measured liberation of phenolphthalein at 100 uM relative to control.
Assay [4] relates to Saccharomyces cerevisiae. As to the kind of experiment: Uncompetitive inhibition of Saccharomyces cerevisiae alpha-glucosidase using pNPG as substrate at 0.17 to 100 uM by Dixon plot analysis.
Assay [5] can be described thus: Uncompetitive inhibition of Saccharomyces cerevisiae alpha-glucosidase using pNPG as substrate by Cornish-Bowden plot analysis.
Assay [6] concerns Saccharomyces cerevisiae. As to the kind of experiment: Uncompetitive inhibition of Saccharomyces cerevisiae alpha-glucosidase using pNPG as substrate at 0.17 to 100 uM by Lineweaver-Burk plot analysis.
Assay [7] in a line: Inhibition of Saccharomyces cerevisiae alpha-glucosidase using pNPG as substrate at 100 uM preincubated for 20 mins followed by substrate addition measured after 45 mins. In outline:
as §1

The subject of assay [8] is Saccharomyces cerevisiae. The experiment in a line: Uncompetitive inhibition of Saccharomyces cerevisiae alpha-glucosidase using maltose as substrate assessed as ratio of Kik to Kiv at 4 uM. In a few lines:
(§2)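 Maltose as substrate in the α-glucosidase protocol (20 min preincubation with inhibitor at 37 °C, then substrate incubation at 37 °C). Reaction stopped at 95 °C for 3 min, and released glucose measured with an HK/G6P-DH glucose kit. Vmax and Km by Lineweaver-Burk; Kik/Kiv ratio per Yang et al.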

Assay [9] relates to Saccharomyces cerevisiae. The experiment in a line: Uncompetitive inhibition of Saccharomyces cerevisiae alpha-glucosidase using maltose as substrate assessed as ratio of Kik to Kiv at 8 uM. In a few lines: as §2
The subject of assay [10] is Saccharomyces cerevisiae. The experiment in a line: Uncompetitive inhibition of Saccharomyces cerevisiae alpha-glucosidase using maltose as substrate assessed as ratio of Kik to Kiv at 2 uM. In a few lines: as §2
The subject of assay [11] is Saccharomyces cerevisiae. The experiment in a line: Uncompetitive inhibition of Saccharomyces cerevisiae alpha-glucosidase using maltose as substrate at 0.17 to 100 uM by Lineweaver-Burk plot analysis. In a few lines: as §2
Assay [12] relates to Saccharomyces cerevisiae. The experiment in a line: Uncompetitive inhibition of Saccharomyces cerevisiae alpha-glucosidase using maltose as substrate at 0.17 to 100 uM by Dixon plot analysis.
The subject of assay [13] is Saccharomyces cerevisiae. As to the kind of experiment: Uncompetitive inhibition of Saccharomyces cerevisiae alpha-glucosidase using maltose as substrate assessed as ratio of Kik to Kiv at 1.2 uM. In a few lines: as §2
In assay [14] the test system is Saccharomyces cerevisiae. As to the kind of experiment: Uncompetitive inhibition of Saccharomyces cerevisiae alpha-glucosidase using pNPG as substrate assessed as ratio of Kik to Kiv at 4 uM.
In assay [15] the test system is Saccharomyces cerevisiae. The experiment in a line: Uncompetitive inhibition of Saccharomyces cerevisiae alpha-glucosidase using maltose as substrate assessed as ratio of Kik to Kiv at 2.4 uM. In a few lines:
as §2

Assay [16] concerns Saccharomyces cerevisiae. As to the kind of experiment: Uncompetitive inhibition of Saccharomyces cerevisiae alpha-glucosidase using maltose as substrate assessed as ratio of Kik to Kiv at 1.6 uM. In outline:
as §2

Assay [17] in a line: Uncompetitive inhibition of Saccharomyces cerevisiae alpha-glucosidase using maltose as substrate by Cornish-Bowden plot analysis.
The test system of assay [18] is Saccharomyces cerevisiae. The experiment in a line: Uncompetitive inhibition of Saccharomyces cerevisiae alpha-glucosidase using pNPG as substrate assessed as ratio of Kik to Kiv at 8 uM.
Assay [19] deals with Saccharomyces cerevisiae. As to the kind of experiment: Uncompetitive inhibition of Saccharomyces cerevisiae alpha-glucosidase using pNPG as substrate assessed as ratio of Kik to Kiv at 2.4 uM.
Assay [20] has as its system Saccharomyces cerevisiae. The experiment in a line: Uncompetitive inhibition of Saccharomyces cerevisiae alpha-glucosidase using pNPG as substrate assessed as ratio of Kik to Kiv at 1.2 uM.
Assay [21] deals with Saccharomyces cerevisiae. The experiment in a line: Uncompetitive inhibition of Saccharomyces cerevisiae alpha-glucosidase using pNPG as substrate assessed as ratio of Kik to Kiv at 2 uM.
Assay [22] concerns Saccharomyces cerevisiae. As to the kind of experiment: Uncompetitive inhibition of Saccharomyces cerevisiae alpha-glucosidase using pNPG as substrate assessed as ratio of Kik to Kiv at 1.6 uM.

Molecules are shown by their SMILES. Calls of active or inactive are those of the source. No cut-off for these calls is given here.

Turning to `O=C(O)C1=CCCN(Cc2ccccc2)C1`, the Activity was 97% with Saccharomyces cerevisiae [1], 100% in [2] and 89% in assay [3].

Consider `O=C(O)C1=CC(O)CN(Cc2ccccn2)C1` (configuration not stated), for which the “Inhibition type (qualitative)” value with Saccharomyces cerevisiae [4] was “Active”. For the same molecule, affinity in assay [5] was put at a Ki of 5300 nM. The “uncompetitive inhibition (Lineweaver-Burk)” value (“uncompetitive inhibition” for short) in the assay on Saccharomyces cerevisiae [6] was “Active”. Also, the figures for the Activity (with Saccharomyces cerevisiae [1]; in [2]; in assay [3]) were 2%, 101% and 103%, respectively. This molecule displayed an IC50 in [7] of 2000 nM.

As to `COC(=O)C1=CC(O)CN(Cc2ccccc2)C1` (configuration not stated), the Activity with Saccharomyces cerevisiae [1] worked out at 92%; in assay [2] it was 99%; in [3], 93%.

As for `O=C(O)C1=CCCN(Cc2ccncc2)C1`, the Activity turned out to be 99% in the assay on Saccharomyces cerevisiae [1], 99% in assay [2] and 95% in [3].

For the molecule `O=C(O)C1=CCCN(Cc2cccnc2)C1`, the Activity in the assay on Saccharomyces cerevisiae [1] was found to be 102%; in [2], 99%; in assay [3], 102%.

Regarding `CCOC(=O)N1C=C(C(=O)OC)CCC1`, the Activity came to 109% in the assay with Saccharomyces cerevisiae [1], 100% in [2] and 96% in [3].

For `O=C(O)C1=CCCN(Cc2cc(=O)[nH]c(=O)[nH]2)C1`, the Activity in the assay on Saccharomyces cerevisiae [1] was 97%; in assay [2], 102%; in assay [3] it was 100%.

As for `COC(=O)C1=CC(O)CN(Cc2cc(=O)[nH]c(=O)[nH]2)C1` (configuration not stated), the Activity in the assay on Saccharomyces cerevisiae [1] is 95%; in assay [2] it was 100%; in assay [3] it was 97%.

With `O=C(O)[C@H]1CN(Cc2ccncc2)CC[C@H]1O`, the Activity in the assay with Saccharomyces cerevisiae [1] turned out to be 85%; in [2], 100%; in [3], 108%.

In the case of `O=C(O)[C@H]1CN(Cc2ccccc2)CC[C@H]1O`, the Activity was 82% in the assay on Saccharomyces cerevisiae [1], 100% in assay [2] and 102% in assay [3].

On to `O=C(O)[C@H]1CN(Cc2ccccn2)CC[C@H]1O`, for which the Activity came out at 95% in the assay with Saccharomyces cerevisiae [1], 100% in assay [2] and 103% in assay [3].

As to `O=C(O)C1=CC(O)CN(Cc2ccncc2)C1` (configuration not stated), in the assay on Saccharomyces cerevisiae [4], the “Inhibition type (qualitative)” value is “Active”. Besides, the affinity in assay [5] corresponds to a Ki of 10200 nM. In the assay on Saccharomyces cerevisiae [6], the “uncompetitive inhibition” value is “Active”. The Activity was 3% with Saccharomyces cerevisiae [1], 104% in [2] and 103% in assay [3]. The molecule further came in with an IC50 in [7] of 2000 nM.

Turning to `COC(=O)C1=CC(O)CN(Cc2cccnc2)C1` (configuration not stated), the Activity in the assay on Saccharomyces cerevisiae [1] was determined as 105%; in assay [2], 99%; in assay [3], 102%.

Consider `O=C(O)[C@H]1CN(Cc2cccnc2)CC[C@H]1O`, for which the figures for the Activity (in the assay with Saccharomyces cerevisiae [1]; in [2]; in [3]) were 97%, 100% and 104%, respectively.

On to `O=C(O)C1=CC(O)CN(Cc2cc(=O)[nH]c(=O)[nH]2)C1` (configuration not stated), for which, in the assay on Saccharomyces cerevisiae [4], the “Inhibition type (qualitative)” value was “Active”. For the same molecule, the Ki in assay [5] is 12500 nM. For the same molecule, the “uncompetitive inhibition” value with Saccharomyces cerevisiae [6] is “Active”. Further, the values for the Activity (in the assay on Saccharomyces cerevisiae [1]; in [2]; in [3]) were 3%, 100% and 102%, respectively. The IC50 in [7] came to 2000 nM.

On to `O=C(O)C1=CC(O)CN(Cc2ccccc2)C1` (configuration not stated), for which the Activity in the assay with Saccharomyces cerevisiae [1] is 95%; in assay [2], 101%; in [3], 97%.

On to `O=C(O)C1=CC(O)CN(Cc2cccnc2)C1` (configuration not stated), for which the Ratio in the assay with Saccharomyces cerevisiae [8] stood at 1.2; in the assay with Saccharomyces cerevisiae [9], 1.47; with Saccharomyces cerevisiae [10] it was 1.09; in the assay on Saccharomyces cerevisiae [13], 1.05; in the assay on Saccharomyces cerevisiae [14], 1.49; in the assay with Saccharomyces cerevisiae [15] it was 1.07. The Ratio turned out to be 1.04 with Saccharomyces cerevisiae [16]; 1.72 in the assay on Saccharomyces cerevisiae [18]; 1.25 with Saccharomyces cerevisiae [19]; 1.03 with Saccharomyces cerevisiae [20]; 0.998 in the assay with Saccharomyces cerevisiae [21]; 1.09 in the assay on Saccharomyces cerevisiae [22]. Also, the “Inhibition type (qualitative)” value with Saccharomyces cerevisiae [4] is “Active”. The inhibition entry with Saccharomyces cerevisiae [11] and with Saccharomyces cerevisiae [12] was “Active” each time. In addition, the results for the Ki in assay [5] and in assay [17] were 1200 nM and 800 nM, respectively. For the same molecule, the “uncompetitive inhibition” value with Saccharomyces cerevisiae [6] was “Active”. The values for the Activity (in the assay on Saccharomyces cerevisiae [1]; in assay [2]; in assay [3]) were 2%, 102% and 100%, respectively. The IC50 in assay [7] came to 2340 nM.

As for `COC(=O)C1=CC(O)CN(Cc2ccccn2)C1` (configuration not stated), the Activity in the assay on Saccharomyces cerevisiae [1] is 97%; in [2], 100%; in assay [3], 103%.

Consider `O=C(O)C1=CCCN(Cc2ccccn2)C1`, for which the Activity with Saccharomyces cerevisiae [1] stood at 95%; in assay [2], 101%; in [3] it was 96%.

Take `CCOC(=O)C1CN(Cc2ccccc2)CCC1O` (mixture of isomers): the values for the Activity (in the assay with Saccharomyces cerevisiae [1]; in [2]; in assay [3]) were 100%, 103% and 95%, respectively.

Take `COC(=O)C1=CC(O)CN(Cc2ccncc2)C1` (configuration not stated): the figures for the Activity (in the assay on Saccharomyces cerevisiae [1]; in [2]; in [3]) were 94%, 99% and 105%, respectively.

Turning to `O=C(O)C1=CCCN(Cc2nc3ccccc3[nH]2)C1`, the Activity in the assay on Saccharomyces cerevisiae [1] stood at 93%; in assay [2], 100%; in assay [3] it was 100%.

The Ki is the dissociation constant of the complex between target and ligand, obtained from inhibition or displacement. The IC50 is the midpoint of a concentration-inhibition curve. Higher therefore signals weaker potency.

The values above are taken from ChEMBL document CHEMBL2417376, “N-Heteroarylmethyl-5-hydroxy-1,2,5,6-tetrahydropyridine-3-carboxylic acid a novel scaffold for the design of uncompetitive α-glucosidase inhibitors” (Bioorg Med Chem, 2013).
